Experimental data from ChEMBL document CHEMBL4270576, “Discovery of a benzenesulfonamide-based dual inhibitor of microsomal prostaglandin E2 synthase-1 and 5-lipoxygenase that favorably modulates lipid mediator biosynthesis in inflammation” (Eur J Med Chem, 2018).
pIC50: −log10 of the molar value. Calls of active or inactive are those of the source. The rule behind the calls is not given here.

Experiments:
Prostaglandin E synthase = target: T1, Prostaglandin E synthase (Homo sapiens, UniProt O14684); test: Inhibition of mPGES-1 isolated from microsomes of interleukin-1 beta-stimulated human A549 cells using PGH2 as substrate preincubated for 15 mins followed by substrate addition measured after 1 min by RP-HPLC analysis
T1 sequence (O14684 whole entry): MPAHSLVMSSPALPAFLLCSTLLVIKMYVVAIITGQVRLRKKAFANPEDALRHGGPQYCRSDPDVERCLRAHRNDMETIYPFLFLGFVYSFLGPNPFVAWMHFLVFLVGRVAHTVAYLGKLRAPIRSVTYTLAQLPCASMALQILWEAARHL
Summary of the method: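 Microsomes from A549 cells treated with IL-1β (1 ng/ml, 72 h), diluted in 0.1 M potassium phosphate pH 7.4 with 2.5 mM glutathione. Pre-incubated 15 min with compound or DMSO, then 20 µM PGH2 (final) for 1 min at 4 °C. IC50 from 4-5 concentrations.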

[1] = target: T2, Cytosolic phospholipase A2 (Homo sapiens) (UniProt P47712); test: Inhibition of cPLA2alpha-mediated [3H]-arachidonic acid release in Ca2+ ionophore A23187-stimulated human neutrophils at 10 uM preincubated for 15 mins followed by Ca2+ ionophore A23187 stimulation measured after 5 mins by scintillation counting method
T2 sequence (whole entry): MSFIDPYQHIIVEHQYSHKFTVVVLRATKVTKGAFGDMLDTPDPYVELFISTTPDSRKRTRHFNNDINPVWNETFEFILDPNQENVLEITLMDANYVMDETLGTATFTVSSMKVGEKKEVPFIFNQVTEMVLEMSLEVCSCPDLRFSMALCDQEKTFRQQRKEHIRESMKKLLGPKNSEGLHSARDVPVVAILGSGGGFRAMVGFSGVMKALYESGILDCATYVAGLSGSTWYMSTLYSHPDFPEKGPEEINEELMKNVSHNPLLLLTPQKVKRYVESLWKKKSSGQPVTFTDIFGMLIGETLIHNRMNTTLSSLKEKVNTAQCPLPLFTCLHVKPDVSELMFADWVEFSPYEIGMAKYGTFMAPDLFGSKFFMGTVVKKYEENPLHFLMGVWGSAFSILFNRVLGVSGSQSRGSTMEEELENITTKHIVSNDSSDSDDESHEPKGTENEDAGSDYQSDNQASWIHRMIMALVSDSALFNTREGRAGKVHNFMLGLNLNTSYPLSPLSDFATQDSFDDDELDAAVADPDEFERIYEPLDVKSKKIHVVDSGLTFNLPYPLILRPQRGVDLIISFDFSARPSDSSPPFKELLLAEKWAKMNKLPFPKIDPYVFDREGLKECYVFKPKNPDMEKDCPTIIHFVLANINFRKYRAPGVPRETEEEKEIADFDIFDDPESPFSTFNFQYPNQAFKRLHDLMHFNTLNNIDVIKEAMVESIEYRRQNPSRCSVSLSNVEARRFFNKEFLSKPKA
Summary of the method: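 Neutrophils (1 × 10^7) labelled with 5 nM [3H]-AA for 120 min at 37 °C, washed with fatty-acid-free BSA buffer, pre-incubated 15 min at 37 °C with compound or 0.1% DMSO, then stimulated with 2.5 µM A23187 for 5 min. Released [3H]-AA in supernatant counted by liquid scintillation; n=3-4.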

[2] = target: T3, Prostaglandin E synthase (Homo sapiens) (UniProt O14684); test: Inhibition of mPGES-1 in LPS/IFNgamma-differentiated human M1 macrophages assessed as effect on PGE2 level at 3 uM preincubated for 15 mins followed by Escherichia coli (O6:K2:H1) challenge for 90 mins by LC-MS/MS analysis; design: scale not given: the % may be the effect or the level left
T3 sequence (whole entry): T1 sequence (O14684 whole entry)
Summary of the method: (§1)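 Monocytes differentiated 6 days with GM-CSF (20 ng/ml) in RPMI/10% FCS, then polarized 48 h with LPS 100 ng/ml plus IFN-γ 20 ng/ml (M1). Cells (2 × 10^6) in PBS with 1 mM CaCl2 pre-incubated 15 min at 37 °C with 3 µM compound or 0.1% DMSO, then E. coli O6:K2:H1 (1:50) for 90 min. Methanol with deuterated standards added; SPE; UPLC-MS/MS; expressed as % of vehicle.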

Cyclooxygenase [3] = target: T4, Cyclooxygenase (Homo sapiens, UniProt P35354+P23219); test: Modulation of COX1/2-mediated PGF2a level in human M1 macrophages derived from LPS/IFNgamma-polarized human monocyte derived macrophages at 3 uM preincubated for 15 mins followed by Escherichia coli (O6:K2:H1) challenge for 90 mins by LC-MS/MS analysis; type: protein assay; conditions: 1.5 h; summary of the method: as §1
Cyclooxygenase [4] = target: T4, Cyclooxygenase; test: Modulation of COX1/2-mediated 11-HETE level in human M2 macrophages derived from IL4-polarized human monocyte derived macrophages at 3 uM preincubated for 15 mins followed by Escherichia coli (O6:K2:H1) challenge for 90 mins by LC-MS/MS analysis; type: ADME; conditions: 1.5 h
Summary of the method: (§2)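 Monocytes differentiated 6 days with M-CSF (20 ng/ml), then polarized 48 h with IL-4 20 ng/ml (M2). Cells (2 × 10^6) in PBS/1 mM CaCl2 pre-incubated 15 min at 37 °C with 3 µM compound or 0.1% DMSO, then challenged with E. coli O6:K2:H1 (1:50) for 90 min. Lipid mediators extracted by SPE with deuterated internal standards and quantified by UPLC-MS/MS as % of vehicle.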

Cyclooxygenase [5] = target: T4, Cyclooxygenase; test: Modulation of COX1/2-mediated 11-HEPE level in human M2 macrophages derived from IL4-polarized human monocyte derived macrophages at 3 uM preincubated for 15 mins followed by Escherichia coli (O6:K2:H1) challenge for 90 mins by LC-MS/MS analysis; type: ADME; conditions: 1.5 h; summary of the method: as §2
Homo sapiens [6] = species: Homo sapiens; test: Modulation of LO-mediated RvE3 level in human M2 macrophages derived from IL4-polarized human monocyte derived macrophages at 3 uM preincubated for 15 mins followed by Escherichia coli (O6:K2:H1) challenge for 90 mins by LC-MS/MS analysis; summary of the method: as §2
Homo sapiens [7] = species: Homo sapiens; test: Modulation of LO-mediated MaR1 level in human M2 macrophages derived from IL4-polarized human monocyte derived macrophages at 3 uM preincubated for 15 mins followed by Escherichia coli (O6:K2:H1) challenge for 90 mins by LC-MS/MS analysis; summary of the method: as §2
Cyclooxygenase [8] = target: T4, Cyclooxygenase; test: Modulation of COX1/2-mediated TXB2 level in human M1 macrophages derived from LPS/IFNgamma-polarized human monocyte derived macrophages at 3 uM preincubated for 15 mins followed by Escherichia coli (O6:K2:H1) challenge for 90 mins by LC-MS/MS analysis; type: protein assay; conditions: 1.5 h; summary of the method: as §1
Mus musculus = test: Antiinflammatory activity in CD-1 mouse assessed as reduction in zymosan-induced LTC4 formation in peritoneal cavity at 10 mg/kg, ip preincubated for 30 mins followed by zymosan addition measured after 30 mins by ELISA; type: functional, organism-based
Summary of the method: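 CD-1 male mice (6-8 weeks), n=6 per group, given 10 mg/kg i.p. in 2% DMSO/saline vehicle 30 min before i.p. zymosan (500 µL of 2 mg/mL suspension). Peritoneal cavity washed with 3 ml PBS 30 min after zymosan; LTC4 measured in exudate. One-way ANOVA with Bonferroni test.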

Leukotriene C4 synthase = target: T5, Leukotriene C4 synthase (Homo sapiens, UniProt Q16873); test: Inhibition of LTC4 synthase (unknown origin)
T5 sequence (Q16873 whole entry): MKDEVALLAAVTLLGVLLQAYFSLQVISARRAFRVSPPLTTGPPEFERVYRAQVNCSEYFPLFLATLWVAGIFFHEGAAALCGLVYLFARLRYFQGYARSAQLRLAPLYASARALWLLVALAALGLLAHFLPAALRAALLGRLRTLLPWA

`O=C(O)c1ccc(N(Cc2cccc(OCc3ccccc3)c2)S(=O)(=O)c2ccc(-c3ccccc3)cc2)cc1` was tested, and the pIC50 (Prostaglandin E synthase) was 6.15, the inhibition [1] was “inactive” and the Activity [2] was 72%. For the same molecule, the Activity (Cyclooxygenase [3]) was 142%, the Activity (Cyclooxygenase [4]) was 106% and the Activity (Cyclooxygenase [5]) was 107%. For the same molecule, the Activity (Homo sapiens [6]) was 121%, the Activity (Homo sapiens [7]) was 141% and the Activity (Cyclooxygenase [8]) was 92%. The Activity (Mus musculus) was “Active” and the pIC50 (Leukotriene C4 synthase) was 5.74.
